# Compound activity (PubChem)
# Only some compounds are listed: those with a hit (about 3.5% of all), similar ones and a draw of the others.
# HMGR II inh: inhibitors of E. faecalis class II HMGR, primary screen, biochemical, Enterococcus faecalis | HMG-CoA reductase (Enterococcus faecalis, mvaE) | purified E. faecalis HMGR, NADPH absorbance 340 nm kinetic | inhibition, % at 10 µM | 190,000 tested, 0.41% active | AID 1066, 2008;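 active = inhibition above a set limit, the median over all tested compounds plus 3 SD, cut at about 9.5% in these data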;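 note: enzyme runs in reverse so mevalonate oxidation gives rising NADPH absorbance; 0% = complete reaction with DMSO and 100% = background rate lacking mevalonate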
# MT stabilizer: microtubule stabilizers in HeLa cells, primary screen, imaging, high-content imaging; HeLa tubulin immunostaining HCS, 24 h; share of cells brighter than vehicle mean+2SD; AID 2205, 2009; 200,000 tested, 0.83% active; % tubulin-high responders, % at 10 µM;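 active = plate Z-score above 3 for both tubulin-high and condensed-nucleus cell shares, with cell loss under 80%, at 10 µM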;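 note: anti alpha tubulin signal scored within the nucleus-defined area of each cell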
# bCat nuc transl: modulators of beta-catenin nuclear translocation, primary screen, imaging, HeLa cells, immunofluorescence, high-content; 190,000 tested, 0.3% active; nuclear translocation activity, % at 5 µM; AID 1665, 2009;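 active = nuclear translocation activity above 50% at 5 µM, with a well cell count of 50 or more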;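 note: per-cell ratio of nuclear to cytoplasmic median beta-catenin stain intensity; plate controls were DMSO negative control for no effect and GSK-3 inhibitor IX positive control for full effect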
#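 System: Human HeLa cells, endogenous beta-catenin | Compound dosing: 5 µM primary, 0.02–20 µM confirmation | Timing: 24 h compound exposure at 37°C, 5% CO2 | Measured by: Fluorescence imaging of beta-catenin antibody stain plus DAPI | Read-out basis: % activation of per-cell nuclear versus cytoplasmic median beta-catenin signal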
# Yeast growth inh: growth inhibitors of yeast BB579 in restrictive medium, primary screen, yeast lifespan-shortening project, S. cerevisiae. OD615, 48 h. inhibition, % at 10 µM. 140,000 tested, 0.51% active. AID 804, 2007;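 active = inhibition above a set limit, 3 SD over the mean compound inhibition, cut at about 44% in these data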
#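 System: Saccharomyces cerevisiae DeaD strain BB579, replicative lifespan model yeast | Buffer or medium: Restrictive glucose-based CSMM-D medium | Times: 4 h preincubation and 48 h exposure at 30 °C | Detection: OD615 turbidity measurement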
# RAM inhibit: inhibitors of the yeast RAM network, primary screen, dse1pr::URA3 reporter, 5-FOA selection; S. cerevisiae dse1pr::URA3 reporter, 5-FOA growth OD615, 2 d; analog-sensitive cbk1-as2 kinase mutant strain; inhibition, % at 50 µM; 190,000 tested, 1.8% active; AID 868, 2007;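 active = inhibition above a set limit, 3 SD over mean compound inhibition, cut at about 8.4% in these data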;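 note: 0% = DMSO-only wells with no growth and 100% = 10 µM 1-NA-PP1 full growth; inhibition rescues growth on 5-FOA so higher OD means more RAM inhibition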
# Yeast lifespan up: compounds extending yeast replicative lifespan, primary screen, S. cerevisiae, OD615 | S. cerevisiae growth with nicotinamide; deaD strain in restrictive glucose medium | AID 775, 2007 | inhibition of the nicotinamide effect, % at 10 µM | 130,000 tested, 0.68% active;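 active = inhibition above a set limit, placed 3 SD over the median of all compounds, cut at about 26% in these data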;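 note: 0% = nicotinamide-treated wells and 100% = cells grown without nicotinamide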
#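 assay system = DeaD-strain S. cerevisiae | buffer or medium = restrictive glucose medium | reagent = 1.5 mM nicotinamide | compound = 10 µM single point, 0.25% DMSO | incubation = 48 h compound exposure at 30 °C, humidified | signal = OD615 measurement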
# * = called active by the depositor; · = no result given.
SMILES,HMGR II inh,MT stabilizer,bCat nuc transl,Yeast growth inh,RAM inhibit,Yeast lifespan up
O=C(Nc1ccccc1N1CCN(C(=O)c2ccccc2)CC1)c1cc2ccccc2o1,-0.5,3.1,·,-32.2,8.5*,4.5
COC(=O)c1ccc(N/C=C/C(=O)c2ccc(OC)c(OC)c2)cc1,-1.8,3.3,-3.7,-15.2,-0.2,-2.3
COc1cc(C2C(C#N)=C(N)Oc3c2ccc2ccccc32)ccc1OCC(=O)Nc1ccc(C)cc1 (stereo not drawn),0.7,24.9,27.5,-47.7,3.4,0.4
Cc1nc(CSc2nc3[nH]ncc3c(=O)n2-c2ccccc2)cs1,-1.2,3.5,·,4.3,-0.9,-10.5
CN(C)Cc1c(O)ccc2c3c(c(=O)oc12)CCCCC3,-5.4,2.2,-1.3,-24.1,-0.8,22.0
CCOc1ccccc1C(=O)N1c2ccccc2Sc2ccccc21,0.4,3.0,·,-10.0,6.2,-16.2
CC(NC(N)=O)C(=O)Nc1ccc(Cl)c(S(=O)(=O)Nc2ccc(Br)cc2)c1 (stereo not drawn),-3.7,3.0,1.6,·,2.4,·
COCCCn1c(SCC(=O)N2CCc3ccccc32)nnc1-c1ccco1,-5.0,1.8,-0.5,-1.2,8.6*,·
O=C(N/N=C/C(Cl)=C/c1ccccc1)c1cnccn1,14.3*,3.5,5.3,-22.4,1.7,·
O=C(O)CSc1nc2ccccc2s1,·,·,-0.3,·,·,·
CCOC(=O)C(=NC(C)CC)NNc1cccc(C(F)(F)F)c1 (stereo not drawn),-3.9,4.1,1.2,-11.8,0.3,-3.4
CCOC(=O)CSC(=S)NC(=O)c1ccc(OC)cc1,2.4,4.2,-2.1,-48.7,-0.4,39.8*
COC(=O)C1=C(C)NC(=S)NC1c1ccc(-c2cc(Cl)ccc2Cl)o1 (stereo not drawn),·,·,-0.3,·,·,·
S=C1NCCNC(=S)NCCOCCOCCN1,-2.5,1.7,-1.7,·,4.3,·
COc1ccc(S(=O)(=O)N(C(=O)c2ccco2)c2cc3sc(=O)oc3c3ccccc23)cc1,4.7,1.6,0.3,-3.6,6.6,0.7
COC(=O)C1=C(C)N(Cc2ccco2)C(=O)N[C@@H]1c1ccccc1,10.9*,3.6,·,-8.2,0.8,1.8
Nc1ccc(NC(=O)c2cccs2)c(Cl)c1,-6.9,5.5,-6.8,-7.6,0.8,-20.2
COc1ccccc1N1CCN(C(=O)c2oc3cc(C)cc(C)c3c2C)CC1,-1.2,24.8*,1.0,-45.0,0.1,·
CCN(c1ccc(NC(=O)c2ccc(Cl)nc2)cc1)C(C)C,-6.0,23.2*,27.0,·,-0.4,·
Cc1ccc2c(c1)C(=NC1CCCCC1)c1cc3ccccc3nc1-2,-1.3,3.4,-0.4,59.7*,3.3,-9.2
Cc1noc(C)c1-c1nnc(-c2ccc(OC(F)(F)F)cc2)o1,·,·,-1.6,·,·,·
Cc1ccsc1C(C(=O)NC(C)(C)C)N(C(=O)c1csnn1)c1ccccc1 (stereo not drawn),3.2,2.8,0.1,·,10.0*,·
COc1ccccc1NC(=O)Nc1ccccc1N1CCOCC1,·,·,-0.4,·,·,·
COc1cc(OC)cc(-c2nc3ccccc3c(=O)n2OC(=O)c2ccc(Br)cc2)c1,0.5,1.1,-1.5,-10.9,2.3,71.0*
COc1ccc(CNC(=O)c2c(O)c3cccc4c3n(c2=O)CCC4)cc1OC,-1.1,4.1,-1.8,-52.4,3.1,34.1*
SMILES,HMGR II inh,MT stabilizer,bCat nuc transl,Yeast growth inh,RAM inhibit,Yeast lifespan up
COc1cc(-c2nnc(-c3cc(OC)c(OC)c(OC)c3)o2)cc(OC)c1OC,4.7,3.2,-3.3,-35.2,5.2,·
Cc1ccc(S(=O)(=O)Nc2cccc(-c3ccc4nnc(C)n4n3)c2)s1,-1.0,3.2,-0.2,·,2.9,·
COc1ccc(-c2nnc(SCC(=O)Nc3ccc(C)cc3)n2C)cc1,5.8,2.1,-5.4,-36.5,2.3,-6.9
COc1ccc(CCN(Cc2cc3cc(C)cc(C)c3nc2Cl)C(=O)C2CC2)cc1,-2.6,2.2,3.7,-3.8,10.6*,-5.2
CCCNC(=O)c1ccccc1NC(=O)CN(c1ccccc1)S(=O)(=O)N(C)C,-2.6,1.5,-1.2,·,1.1,·
C#CCn1c(=NC(=O)c2cc(-c3cccs3)nc3ccccc23)sc2cc(S(N)(=O)=O)ccc21,1.4,10.7,0.6,-27.7,9.7*,3.0
COc1ccccc1/C=C(/C(=O)OCC(=O)N(C)Cc1ccccc1)c1ccccc1,-10.5,4.5,2.4,-13.5,10.2*,-2.1
CCCCCC[n+]1c(-c2ccc(Cl)cc2Cl)csc1Nc1ccccc1,0.5,5.2,2.7,-30.2,9.0*,3.2
O=C(CN1CCCCC1)NNc1nc(-c2ccccc2)c2cc(Br)ccc2n1,·,·,-3.3,·,·,·
CC1(C)Cc2nc3sc4c(=O)n(CC(=O)NCc5ccccc5)cnc4c3cc2CO1,-1.1,34.3*,·,-17.0,5.7,0.2
O=C(N/N=C1\CCc2ccccc21)c1ccc(O)cc1,11.9*,2.9,2.2,·,0.9,·
COc1cc(C(=O)c2c(C)c(CCC#N)n3ccccc23)cc(OC)c1OC,-4.2,19.5*,61.0*,·,4.7,·
Cc1noc(C)c1CSc1nnc(-c2c[nH]c3ccccc23)n1-c1ccc(Cl)cc1,-0.4,2.7,0.8,-32.0,9.4*,-1.3
O=C(O)c1ccc(SCc2cnc(Cl)s2)cc1,5.4,2.9,·,97.2*,0.1,-18.0
Oc1ccc2ccccc2c1C=Nc1ccccc1-c1nc2ccccc2[nH]1,-2.8,2.4,-2.1,-39.2,-1.0,38.7*
Cc1cccc(N2CCN(C(=O)N3CCOCC3)CC2)c1C,3.2,35.8*,29.8,·,-0.1,·
O=C(NC(=S)Nc1cccc([N+](=O)[O-])c1)c1ccco1,-1.7,1.7,0.8,-23.4,1.2,-4.8
COc1cc(-c2n[nH]c(=S)n2/N=C/c2cccn2C)cc(OC)c1OC,·,·,0.4,·,·,·
Cc1ccc(NC(=S)/N=C(\N)Nc2nc(C)c3cc(C)ccc3n2)c(C)c1,0.2,3.1,-2.1,-48.2,3.1,-0.2
COC(=O)COc1cccc2c(=O)n(CC(=O)NCc3ccc(F)cc3)ccc12,-3.7,20.1*,-1.8,·,0.6,·
N#Cc1cc2c(nc1SCC1COc3ccccc3O1)CCC2 (stereo not drawn),-5.3,1.4,3.6,-43.6,7.3,-11.4
O=[N+]([O-])c1ccccc1-c1ccc(C(=S)N2CCCC2)o1,4.7,4.1,-0.6,·,2.1,·
O=C(CCSc1ccccn1)c1ccccc1,-3.9,3.0,0.1,·,2.0,·
Cc1nc2c(sc3nc4c(cc32)COC(C)(C)C4)c(=O)n1CC(=O)NCc1ccco1,-2.5,28.0*,·,-37.6,0.2,-3.0
CC(=O)c1ccc(NC(=S)NN2C(C)CCCC2C)cc1 (stereo not drawn),-4.6,2.2,-0.8,·,2.7,·
Cc1cccc(N2CCN(C(=O)c3ccncc3)CC2)c1C,-6.3,45.2*,·,-6.1,-0.1,-4.9
